Published values collected from several papers.
Lines come from different studies, so protocols differ.

CCN1CCN(Cc2ccc(NC(=O)c3ccc(C)c(NC(=O)c4cncc(-c5cccs5)c4)c3)cc2C(F)(F)F)CC1  AUC(0-inf) (mouse, plasma; intraperitoneal, 15 mg/kg, single dose): 1.75 µg·h/mL
Nc1ncn([C@H]2C[C@H](O)[C@@H](CO)O2)c(=O)n1  AUC(0-t) (female C57BL/6 mouse, plasma; intravenous, 0.4 mg/kg): 182 ng·h/mL
CN(C)C/C=C/C(=O)Nc1cc2c(Nc3ccc(F)c(Cl)c3)ncnc2cc1O[C@H]1CCOC1  half-life (chemical stability; PBS; 250 µM, pH 7.4): > 4.17 days
CCOc1ccc(N(C)S(=O)(=O)c2cc(Cl)sc2C(=O)Nc2cc(Cl)cc(C(=O)O)c2)cc1OC  AUC(0-inf) (male C57BL/6 mouse, plasma; intraperitoneal, 10 mg/kg): 6.1 µg·h/mL
Cc1c(C(=O)O)ccc2c3n(nc12)[C@@H]1[C@H](C3)N(CC2CC2)[C@@]2(C(=O)Nc3cc(Cl)ccc32)[C@H]1c1cccc(Cl)c1F  bioavailability (female mouse, plasma; oral, 5 mg/kg): 119%
CC1=NN(/C(=N/c2nnc(C)s2)Nc2ccc(C)c(C)c2)C(c2cc(F)c(F)c(F)c2)S1 (stereo not shown)  bioavailability (male CD-1 mouse, plasma; oral, 30 mg/kg): 13.4%
Cc1cc(-c2cn[nH]c2-c2cccc(OCc3cccc(C#N)c3)c2)cc(C)n1  bioavailability (mouse, plasma; oral, 200 mg/kg): 47%
Nc1ccc(/N=N/c2cccc(F)c2F)c(N)n1  bioavailability (male CD-1 mouse, plasma; intraperitoneal, 100 mg/kg): 261%
Cc1c(C(=O)O)ccc2c3n(nc12)[C@@H]1[C@H](C3)N(CC2CC2)[C@@]2(C(=O)Nc3cc(Cl)ccc32)[C@H]1c1cccc(Cl)c1F  bioavailability (FVB mouse, plasma; oral, 10 mg/kg, single dose): 79%
CNC(=O)c1ccc(N2C(=S)N(c3ccc(C#N)c(C(F)(F)F)c3)C(=O)C2(C)C)cc1F  bioavailability (male C57BL/6 mouse, plasma; oral, 0.0215 mmol/kg): 45%
CN1CCN(C(=O)[C@H](CCCN[C@@H]2C[C@H]2c2ccc(F)cc2)NC(=O)c2ccc(-n3ccnn3)cc2)CC1  AUC(0-t) (CD-1 mouse, plasma; oral, 10 mg/kg): 2.27 µM·h
Cc1cc2sc(N)nc2c2cccnc12  AUC(0-t) (female BALB/c mouse, plasma; intraperitoneal, 30 mg/kg, single dose): 45500 ng·h/mL
CC(C)C[C@H](NC(=O)[C@@H]1COCCCCCC(=O)N2C[C@H](F)C[C@H]2C(=O)N1)C(=O)[C@@]1(C)CO1  bioavailability (male BALB/c mouse, plasma; oral, 150 mg/kg): ~10%
